The source of these data is ChEMBL document CHEMBL1152452, “Modifications incorporated in CpG motifs of oligodeoxynucleotides lead to antagonist activity of toll-like receptors 7 and 9” (2009).

SMILES strings stand for the structures. Activity calls are given as the source filed them. The calls are words filed in the database; no cut-off is given here.

For assay [1], the system named is Mus musculus. The experiment in a line: Immunostimulatory activity in C57BL/6 mouse assessed as inhibition of TLR3 agonist-induced IL6 production in serum at 10 mg/kg, sc administered 24 hrs prior to TLR3 agonist challenge measured after 2 hrs by Luminex multiplex assay.
Assay [2] concerns Mus musculus. The experiment in a line: Immunostimulatory activity in sc dosed C57BL/6 mouse assessed as inhibition of 5'-CTATCTGACGTTCTCTGT-3'-induced IL12 production in serum administered 24 hrs prior to 5'-CTATCTGACGTTCTCTGT-3' challenge measured after 2 hrs by sandwich ELISA. It counts as functional, organism-based. The essentials: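 Test ODN was given sc in the right flank of C57BL/6 mice at 2, 5 or 10 mg/kg. After 24 h (or 24, 48 or 72 h in the duration study), the agonist ODN was given sc in the left flank at 0.25, 0.5 or 1 mg/kg (0.5 mg/kg by default). Serum was taken 2 h later by retro-orbital bleed, and IL-12 was measured by sandwich ELISA.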
For orientation: In an ELISA, binding on a coated surface is turned into a signal by an enzyme label.

In assay [3] the test system is Mus musculus. In words: Immunostimulatory activity in C57BL/6 mouse assessed as inhibition of 5'-CTATCTGACGTTCTCTGT-3'-induced IL12 production in serum at 10 mg/kg, sc administered 48 hrs prior to 5'-CTATCTGACGTTCTCTGT-3' challenge measured after 2 hrs by sandwich ELISA. It counts as functional. The conditions noted are these: C57BL/6, sc, route subcutaneous. Put shortly: (§1)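 C57BL/6 mice received 10 mg/kg ODN sc in the right flank. The TLR9 agonist ODN was then given at 0.5 mg/kg sc in the left flank 24, 48 or 72 h later. Serum IL-12 was measured by ELISA 2 h after challenge. Naive serum served as reference. Representative of three experiments.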

Assay [4] has as its system Mus musculus. The experiment in a line: Immunostimulatory activity in C57BL/6 mouse assessed as inhibition of TLR7 agonist-induced IP10 production in serum at 5 mg/kg, sc administered 24 hrs prior to TLR7 agonist challenge measured after 2 hrs by Luminex multiplex assay. The conditions noted are these: C57BL/6, sc, route subcutaneous. The class given is functional.
Assay [5] has as its system Mus musculus. The experiment in a line: Immunostimulatory activity in C57BL/6 mouse assessed as inhibition of LPS-induced IL12 production in serum at 10 mg/kg, sc administered 24 hrs prior to LPS challenge measured after 2 hrs by Luminex multiplex assay.
Assay [6] concerns Mus musculus. The experiment in a line: Immunostimulatory activity in C57BL/6 mouse assessed as inhibition of 5'-CTATCTGACGTTCTCTGT-3'-induced IL10 production in serum at 5 mg/kg, sc administered 24 hrs prior to 5'-CTATCTGACGTTCTCTGT-3' challenge measured after 2 hrs by Luminex multiplex assay. It counts as functional. The conditions noted are these: C57BL/6, sc, route subcutaneous.

Assay [7] relates to Mus musculus. The experiment in a line: Immunostimulatory activity in C57BL/6 mouse assessed as inhibition of LPS-induced IL10 production in serum at 10 mg/kg, sc administered 24 hrs prior to LPS challenge measured after 2 hrs by Luminex multiplex assay.
For assay [8], the system named is Mus musculus. The experiment in a line: Immunostimulatory activity in C57BL/6 mouse assessed as inhibition of 5'-CTATCTGACGTTCTCTGT-3'-induced IL12 production in serum at 5 mg/kg, sc administered 24 hrs prior to 5'-CTATCTGACGTTCTCTGT-3' challenge measured after 2 hrs by sandwich ELISA. It counts as functional. The conditions noted are these: C57BL/6, sc, route subcutaneous. Put shortly: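 C57BL/6 mice were pretreated sc in the right flank with 2, 5 or 10 mg/kg ODN. After 24 h, the TLR9 agonist ODN was given at 0.5 mg/kg sc in the left flank. Serum IL-12 was measured by ELISA 2 h later. Representative of two experiments.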

Assay [9] relates to Mus musculus. The experiment in a line: Immunostimulatory activity in C57BL/6 mouse assessed as inhibition of LPS-induced IP10 production in serum at 10 mg/kg, sc administered 24 hrs prior to LPS challenge measured after 2 hrs by Luminex multiplex assay.
Assay [10] deals with Mus musculus. In words: Immunostimulatory activity in C57BL/6 mouse assessed as inhibition of TLR3 agonist-induced IL12 production in serum at 10 mg/kg, sc administered 24 hrs prior to TLR3 agonist challenge measured after 2 hrs by Luminex multiplex assay.
In assay [11] the test system is Mus musculus. The experiment in a line: Immunostimulatory activity in C57BL/6 mouse assessed as inhibition of 5'-CTATCTGACGTTCTCTGT-3'-induced IL12 production in serum at 10 mg/kg, sc administered 24 hrs prior to 5'-CTATCTGACGTTCTCTGT-3' challenge measured after 2 hrs by sandwich ELISA. It counts as functional. The following applies: C57BL/6, sc, route subcutaneous. The essentials:
as §1

The test system of assay [12] is Mus musculus. The experiment in a line: Immunostimulatory activity in C57BL/6 mouse assessed as inhibition of 5'-CTATCTGACGTTCTCTGT-3'-induced MCP1 production in serum at 5 mg/kg, sc administered 24 hrs prior to 5'-CTATCTGACGTTCTCTGT-3' challenge measured after 2 hrs by Luminex multiplex assay. The class given is functional. The conditions noted are these: C57BL/6, sc, route subcutaneous.

Assay [13] deals with Mus musculus. In words: Immunostimulatory activity in C57BL/6 mouse assessed as inhibition of TLR3 agonist-induced MIG production in serum at 10 mg/kg, sc administered 24 hrs prior to TLR3 agonist challenge measured after 2 hrs by Luminex multiplex assay.
For assay [14], the system named is Mus musculus. The experiment in a line: Immunostimulatory activity in C57BL/6 mouse assessed as inhibition of TLR7 agonist-induced IL6 production in serum at 5 mg/kg, sc administered 24 hrs prior to TLR7 agonist challenge measured after 2 hrs by Luminex multiplex assay. It counts as functional. The conditions noted are these: C57BL/6, sc, route subcutaneous.
Assay [15] concerns Mus musculus. The experiment in a line: Immunostimulatory activity in C57BL/6 mouse assessed as inhibition of LPS-induced MIP1a production in serum at 10 mg/kg, sc administered 24 hrs prior to LPS challenge measured after 2 hrs by Luminex multiplex assay.

In general, inhibition in vivo refers to the relative decrease from the control value, in per cent. In the case of `COC1[C@H](n2cnc3c(=O)[nH]c(N)nc32)O[C@H](COP(=O)(S)O[C@H]2C[C@H](n3cc(C)c(N)nc3=O)O[C@@H]2COP(=O)(S)O[C@H]2C[C@H](n3cnc4c(N)ncnc43)O[C@@H]2COP(=O)(S)O[C@H]2C[C@H](n3cnc4c(=O)[nH]c(N)nc43)O[C@@H]2COP(=O)(S)O[C@H]2C[C@H](n3cc(C)c(=O)[nH]c3=O)O[C@@H]2COP(=O)(S)O[C@H]2C[C@H](n3ccc(N)nc3=O)O[C@@H]2COP(=O)(S)O[C@H]2C[C@H](n3cc(C)c(=O)[nH]c3=O)O[C@@H]2COP(=O)(S)O[C@H]2C[C@H](n3cnc4c(N)ncnc43)O[C@@H]2COP(=O)(S)O[C@H]2C[C@H](n3cc(C)c(=O)[nH]c3=O)O[C@@H]2COP(=O)(S)O[C@H]2C[C@H](n3ccc(N)nc3=O)O[C@@H]2CO)[C@H]1OP(=O)(S)OC[C@H]1O[C@@H](n2cc(C)c(=O)[nH]c2=O)C[C@@H]1OP(=O)(S)OC[C@H]1O[C@@H](n2cc(C)c(=O)[nH]c2=O)C[C@@H]1OP(=O)(S)OC[C@H]1O[C@@H](n2ccc(N)nc2=O)C[C@@H]1OP(=O)(S)OC[C@H]1O[C@@H](n2cc(C)c(=O)[nH]c2=O)C[C@@H]1OP(=O)(S)OC[C@H]1O[C@@H](n2ccc(N)nc2=O)C[C@@H]1OP(=O)(S)OC[C@H]1O[C@@H](n2cc(C)c(=O)[nH]c2=O)C[C@@H]1OP(=O)(S)OC[C@H]1O[C@@H](n2cnc3c(=O)[nH]c(N)nc32)C[C@@H]1OP(=O)(S)OC[C@H]1O[C@@H](n2cc(C)c(=O)[nH]c2=O)C[C@@H]1O` (stereo not given in full), the outcome in the assay on Mus musculus [1], in the assay on Mus musculus [5], in the assay on Mus musculus [7], in the assay on Mus musculus [9], in the assay with Mus musculus [10] and with Mus musculus [13] was inactive. For the same compound, the outcome in the assay with Mus musculus [15] was inactive. Moreover, the Activity result in the assay on Mus musculus [2] is “Dose-dependent effect”. Also, the results for the inhibition in vivo at 10 mg/kg with Mus musculus [3] and with Mus musculus [11] were 57% and 81%, respectively. In addition, the inhibition in vivo at 5 mg/kg came out at 50% in the assay with Mus musculus [4]; 50% in the assay with Mus musculus [6]; 66% in the assay on Mus musculus [8]; 50% in the assay with Mus musculus [12]; 50% in the assay with Mus musculus [14].
